# Most compounds without a hit are left out; they make up all but 2.4% or so of the library.
# rRNA inh HTS: reduced GFP signal of wild-type E. coli, primary screen, bacterial rRNA inhibitor project, GFP/RFP fluorescence, OD600, single point; GFP signal change (wild-type ribosome), % (test concentration not listed); AID 720706, 2013; E. coli WT GFP vs humanized-ribosome RFP mutants, 24 h; stronger effect = lower value; DMSO median 0, no signal -100; hit rate 1.6% among 350,000;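 active = significant combined selectivity score with lowered wild-type GFP, culture density cut under 30%, mutant RFP and density less affected; inactive = any of these conditions unmet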
# ARNT-TACC3 inh: disruptors of ARNT/TACC3 protein interaction, primary screen, biochemical, AlphaScreen, single concentration. AID 623870, 2012. inhibition, % at 9.99 µM. Transforming acidic coiled-coil-containing protein 3 (Homo sapiens), Q9Y6A5. AlphaScreen His-ARNT PAS-B/GST-TACC3 binding, luminescence; TACC3 fragment carries E629A point mutation. hit rate 0.66% among 390,000;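 active = mean inhibition of replicates at least 50% and at least half of replicates each reaching 50%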;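 also: 0% = complete ARNT plus TACC3 wells and 100% = ARNT alone without TACC3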
# PGC1a acetyl inh: inhibitors of PGC1a acetylation signal, primary screen, cell-based, U2OS, AlphaScreen, inhibitor mode; inhibition, % at 15.6 µM; hit rate 0.17% among 350,000; AID 651687, 2012; AlphaScreen anti-acetyl-lysine; with virally co-expressed GCN5 acetyltransferase;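 active = every replicate shows inhibition of at least 40%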;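 also: 0% = neutral control wells and 100% = positive control wells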
# ERAP1 HTS inh: human ERAP1 aminopeptidase inhibitors, primary screen, biochemical, single point, plate reader; hit rate 0.15% among 340,000; recombinant ERAP1, Leu-AMC fluorescence, 60 min; Endoplasmic reticulum aminopeptidase 1 (Homo sapiens), Q9NZ08; inhibition, % at 10.7 µM;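 active = mean replicate inhibition of at least 30%, or all replicates individually reaching that 30% level; inactive = mean below 30% and not every replicate reaching it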;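 also: 0% = neutral control wells and 100% = L-leucinethiol positive control wells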
# S100A4 inh HTS: inhibitors of S100A4-myosin IIA peptide binding, primary screen, biochemical, fluorescence polarization, TAMRA-MyoIIA peptide | Protein S100-A4 (Homo sapiens), P26447 | inhibition, % at 10.7 µM | hit rate 0.14% among 360,000;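 active = mean inhibition of at least 70% across replicates, with every replicate also reaching that level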
#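 Material: S100A4 monomer protein | Medium: HEPES pH 7.2 with CaCl2, KCl, NaCl, DTT, Triton | Reagent: Labelled myosin peptide probe, 5 nM | Doses: One dose per compound | Times: 5 min incubation before reading | Benchmarks: Neutral control DMSO, positive control TFP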
# Casp6 inh: human caspase-6 inhibitors, primary screen, biochemical, VEID-R110 fluorescence, single point, set 2 | purified caspase-6, Z-VEID-R110 cleavage fluorescence | hit rate 0.53% among 350,000 | P55212 | inhibition, % at 12.5 µM;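 active = mean inhibition across replicates at least about 35%, with every replicate also reaching that limit, limit read from the data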;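 also: 0% = median of neutral control wells and 100% = no fluorescence left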
# * hit, by the source's call; · = no result given.
SMILES,rRNA inh HTS,ARNT-TACC3 inh,PGC1a acetyl inh,ERAP1 HTS inh,S100A4 inh HTS,Casp6 inh
COc1cc(/C=C(\C#N)c2nc3ccccc3o2)ccc1O,-5.7,5.8,-5.9,-0.9,-8.5,0.0
C/C(=N\NC(=O)c1cc(-c2cccs2)nc2ccccc12)c1ccccn1,6.7,72.5*,6.2,0.0,-13.8,0.5
CC(C)NC(=O)N(C)C[C@@H]1Oc2ccc(NC(=O)Nc3ccc(F)cc3)cc2C(=O)N([C@@H](C)CO)C[C@H]1C,0.3,-2.5,7.3,1.1,-1.4,-0.5
OCC1CCCN(C(=S)Nc2ccc(Nc3ccccc3)cc2)C1 (stereo unspecified),-27.0*,·,-8.2,0.5,4.1,3.5
CN(CC(=O)Nc1ccccc1Cl)C(=O)CSc1nc2ccccc2s1,-25.6*,0.5,6.1,-1.0,-1.9,0.4
COc1ccc(/C=N/Nc2ccccn2)cc1O,6.8,26.2*,4.3,1.4,7.5,1.6
C[C@@H]1CN([C@H](C)CO)C(=O)c2cc(NC(=O)Nc3ccc4c(c3)OCO4)ccc2O[C@@H](C)CCCCO[C@H]1CN(C)C(=O)c1ccccc1,0.3,3.1,-0.6,-5.1,-7.5,-1.2
CC1C(=O)NN=C1C(=O)N/N=C\c1ccc(O)cc1O (stereo unspecified),-8.4,78.9*,·,6.9,-0.3,1.3
Cc1ccccc1-c1ccc2c(c1)O[C@@H](CN(C)Cc1ccc(C(=O)O)cc1)[C@@H](C)CN([C@@H](C)CO)S2(=O)=O,-4.4,0.6,2.6,-28.4,-14.0,5.8
COc1cccc(-c2ccc(CC[C@H]3O[C@H]4CC[C@H](CO)O[C@H]4C[C@@H]3NC(=O)CN(C)C)cc2)c1,·,·,-2.9,·,·,·
CCOc1ccc(NC(=O)CN2C(=O)COc3ccc(S(=O)(=O)N4CCCCC4)cc32)cc1,-37.3,1.2,-3.1,-3.0,2.7,4.5
C[C@@H]1CN([C@@H](C)CO)C(=O)c2ccccc2-c2ccccc2CO[C@@H]1CN(C)S(=O)(=O)c1ccccc1F,-3.5,19.3,8.5,0.6,-0.8,1.8
O=C(Nc1ccc(NC(=O)c2cccs2)cc1)c1cccs1,8.3,3.6,6.4,-2.8,-12.0,0.5
C[C@H](CO)N1C[C@H](C)[C@@H](CN(C)C(=O)CCCN(C)C)OCCCC[C@H](C)Oc2ccc(NS(=O)(=O)c3cn(C)cn3)cc2C1=O,0.9,-0.5,0.8,-2.3,9.7,0.7
COc1ccc(N2CCN(C(=O)C(=O)c3cccc([N+](=O)[O-])c3)CC2)cc1,-4.6*,·,·,1.2,2.3,-2.3
Cc1ccc2c(nc3s/c(=C\c4ccc(-c5ccccc5C(=O)O)o4)c(=O)n32)c1C,8.1,-10.6,·,-1.9,84.5*,0.1
CCOC(=O)/C=C(\C)Sc1cc(O)c2ccccc2c1O,-57.8,76.8*,13.6,10.6,-0.9,94.0*
CC1(C)OC(=O)C(=Cc2ccc(-c3ccc(Cl)c(C(=O)O)c3)o2)C(=O)O1,2.8,2.0,·,-8.7,-1.6,58.1*
O=C(NCc1ccccn1)c1cc(-c2ccccc2)nc2ccccc12,8.1,-1.7,·,-2.0,-1.7,-0.6
O=C(C[C@@H]1CC[C@H]2[C@@H](COC[C@H](O)CN2CCC(F)(F)F)O1)N1CCC(Cc2ccccc2)CC1,4.7,-6.3,4.0,0.2,-18.7,0.6
O=S(=O)(Nc1ccc(-n2cnnn2)cc1)c1ccccc1F,-4.7,-0.8,7.0,0.8,-8.9,1.1
Cc1ccc(-c2c[n+](CC(=O)c3cccs3)c3n2CCC3)cc1,-43.7*,1.2,9.9,-3.6,-7.2,-6.2
O=C(NC(=S)Nc1ccc(S(=O)(=O)Nc2nccs2)cc1)c1ccccc1F,-21.6*,-1.9,10.8,3.2,-6.1,1.8
COCCCNC(=S)NNC(=O)c1ccccc1Br,27.9,1.5,·,-1.4,-3.8,-2.8
COc1ccc(C)cc1NC(=O)c1nn(C)c(C(=O)Nc2cc(C)ccc2OC)c1[N+](=O)[O-],14.2,-2.9,3.2,-0.4,2.9,1.4
N#C/C(=C/c1ccco1)C(N)=S,11.8,7.5,·,5.8,-14.7,45.7*
